In ChEMBL document CHEMBL1649438, “Activities of ceftobiprole and other cephalosporins against extracellular and intracellular (THP-1 macrophages and keratinocytes) forms of methicillin-susceptible and methicillin-resistant Staphylococcus aureus” (Antimicrob Agents Chemother, 2009) one finds EC50, log10cfu and Activity data, which are given here for 1 compound.

Structures are written as SMILES. In brackets after ≈: the same amount, converted by molar mass.

Experiment [1] deals with Staphylococcus aureus. In words: Antimicrobial activity against Panton-valentine leucocidin-positive community-acquired methicillin-resistant Staphylococcus aureus STA 228 infected in human THP-1 cells assessed as change in bacterial count after 24 hrs. In kind it is functional, organism-based. To be noted: STA 228, THP-1, 24 h. A digest of the protocol: (§1)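 THP-1 human macrophages infected with S. aureus (postphagocytosis inoculum 1.5 × 10^6 to 3.0 × 10^6 CFU/mg cell protein), then incubated 24 h with increasing extracellular antibiotic concentrations. Change in log10 CFU/mg cell protein from the postphagocytosis inoculum, n = 3. Hill function fitted on log-transformed data. Low-concentration value (E0) and high-concentration value (Emax) are extrapolated. Where a pH is given, concentrations are expressed as multiples of the broth MIC at that pH.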

The test system of experiment [2] is Staphylococcus aureus. The experiment can be described thus: Antimicrobial activity against methicillin-resistant Staphylococcus aureus ATCC 33591 infected in human keratinocytes assessed as change in bacterial count after 24 hrs. In kind it is functional, organism-based. To be noted: ATCC 33591, 24 h. Summed up: (§2)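 Primary human skin keratinocytes were grown in defined keratinocyte serum-free medium, infected with a postphagocytosis inoculum of 1.5 × 10⁶ to 3.0 × 10⁶ CFU/mg cell protein, then exposed 24 h to increasing extracellular antibiotic concentrations. Change in log10 CFU/mg protein from the inoculum was fitted to a Hill equation with slope 1. E0 and Emax were extrapolated to infinitely low and high concentrations, in total drug mg/liter.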

The test system of experiment [3] is Staphylococcus aureus. The experiment can be described thus: Antimicrobial activity against hospital-acquired vancomycin-intermediate Staphylococcus aureus NRS18 infected in human THP-1 cells assessed as bacterial count per mg of cell protein at low extracellular compound concentration after 24 hrs. In kind it is functional. Summed up:
(§3)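 Human THP-1 macrophage-like cells were infected with S. aureus to a postphagocytosis inoculum of 1.5 × 10^6 to 3.0 × 10^6 CFU/mg cell protein. Cells were then exposed 24 h to increasing extracellular antibiotic concentrations. Response was the log10 CFU change per mg protein from the postphagocytosis inoculum, n = 3. A Hill function was fitted on log-transformed axes. E0 and Emax were extrapolated to infinitely low and high concentrations. Cs was read by graphical interpolation. Concentrations were expressed as multiples of the broth MIC at pH 5.5 or pH 7.4.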

Experiment [4] concerns Staphylococcus aureus. In words: Antimicrobial activity against methicillin-resistant Staphylococcus aureus ATCC 33591 infected in human keratinocytes assessed as bacterial count per mg of cell protein at low extracellular compound concentration after 24 hrs. Type of experiment: functional. Summed up: as §2
Experiment [5] has as its system Staphylococcus aureus. In words: Bacteriostatic activity against hospital-acquired vancomycin-intermediate Staphylococcus aureus NRS18 infected in human THP-1 cells assessed as change in bacterial count after 24 hrs at pH 7.4. Type of experiment: functional. Summed up: as §3
Experiment [6] has as its system Staphylococcus aureus. The experiment can be described thus: Antimicrobial activity against methicillin-susceptible Staphylococcus aureus NRS52 infected in human THP-1 cells assessed as change in bacterial count after 24 hrs. Type of experiment: functional, organism-based. To be noted: NRS52, THP-1, 24 h. A digest of the protocol: (§4)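 THP-1 macrophages infected as described previously, with a postphagocytosis inoculum of 1.5 × 10⁶ to 3.0 × 10⁶ CFU/mg cell protein. Cells were exposed 24 h to increasing extracellular antibiotic concentrations. Response is the change in log10 CFU/mg protein from the inoculum (n = 3), fitted to a Hill function. E0 and Emax were extrapolated to infinitely low and high concentrations. EC50 and static concentration (graphical interpolation) are expressed as multiples of the broth MIC at pH 5.5 or 7.4.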

The test system of experiment [7] is Staphylococcus aureus. In words: Antimicrobial activity against hospital-acquired vancomycin-intermediate Staphylococcus aureus NRS126 infected in human THP-1 cells assessed as bacterial count per mg of cell protein at low extracellular compound concentration after 24 hrs at pH 5.5. In kind it is functional. A digest of the protocol: as §4
For experiment [8], the system named is Staphylococcus aureus. In words: Antimicrobial activity against Panton-valentine leucocidin-positive community-acquired methicillin-resistant Staphylococcus aureus STA 44 infected in human THP-1 cells assessed as change in bacterial count after 24 hrs at pH 5.5. Type of experiment: functional, organism-based. To be noted: STA 44, THP-1, 24 h. Summed up:
as §1

In experiment [9] the test system is Staphylococcus aureus. In words: Antimicrobial activity against hospital-acquired methicillin-resistant Staphylococcus aureus ATCC 33592 infected in human THP-1 cells assessed as bacterial count per mg of cell protein at low extracellular compound concentration after 24 hrs. In kind it is functional. A digest of the protocol: as §4
Experiment [10] has as its system Staphylococcus aureus. In words: Antimicrobial activity against hospital-acquired methicillin-resistant Staphylococcus aureus […] infected in human THP-1 cells assessed as bacterial count per mg of cell protein at high extracellular compound concentration after 24 hrs. In kind it is functional. A digest of the protocol: as §4
The test system of experiment [11] is Staphylococcus aureus. The experiment can be described thus: Antimicrobial activity against methicillin-susceptible Staphylococcus aureus ATCC 25923 infected in human keratinocytes assessed as bacterial count per mg of cell protein at high extracellular compound concentration after 24 hrs. Type of experiment: functional. Summed up: (§5)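 Primary human skin keratinocytes were grown in defined keratinocyte serum-free medium and infected with S. aureus to 1.5 × 10^6 to 3.0 × 10^6 CFU/mg cell protein. Cells were exposed 24 h to increasing extracellular concentrations. Response was the log10 CFU change from the postphagocytosis inoculum, fitted by a Hill equation with slope 1. Cs is the concentration giving CFU equal to the original inoculum, found by graphical interpolation.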

Experiment [12] deals with Staphylococcus aureus. In words: Bacteriostatic activity against methicillin-susceptible Staphylococcus aureus ATCC 11632 infected in human THP-1 cells assessed as change in bacterial count after 24 hrs at pH 5.5. Type of experiment: functional. A digest of the protocol:
as §3

Experiment [13] has as its system Staphylococcus aureus. The experiment can be described thus: Antimicrobial activity against hospital-acquired methicillin-resistant Staphylococcus aureus ATCC 33591 infected in human THP-1 cells assessed as bacterial count per mg of cell protein at high extracellular compound concentration after 24 hrs. Type of experiment: functional. A digest of the protocol:
as §1

Experiment [14] has as its system Staphylococcus aureus. In words: Antimicrobial activity against hospital-acquired vancomycin-intermediate Staphylococcus aureus NRS18 infected in human THP-1 cells assessed as change in bacterial count after 24 hrs at pH 5.5. In kind it is functional, organism-based. To be noted: NRS18, THP-1, 24 h. A digest of the protocol: as §4
Experiment [15] concerns Staphylococcus aureus. In words: Antimicrobial activity against Panton-valentine leucocidin-positive community-acquired methicillin-resistant Staphylococcus aureus STA 44 infected in human THP-1 cells assessed as bacterial count per mg of cell protein at high extracellular compound concentration after 24 hrs at pH 5.5. In kind it is functional. Summed up:
as §1

Experiment [16] concerns Staphylococcus aureus. The experiment can be described thus: Antimicrobial activity against hospital-acquired vancomycin-intermediate Staphylococcus aureus NRS18 infected in human THP-1 cells assessed as bacterial count per mg of cell protein at low extracellular compound concentration after 24 hrs at pH 7.4. Type of experiment: functional. Summed up: as §3
For experiment [17], the system named is Staphylococcus aureus. In words: Antimicrobial activity against methicillin-susceptible Staphylococcus aureus ATCC 25923 infected in human keratinocytes assessed as bacterial count per mg of cell protein at low extracellular compound concentration after 24 hrs. In kind it is functional. A digest of the protocol:
as §5

In experiment [18] the test system is Staphylococcus aureus. The experiment can be described thus: Antimicrobial activity against methicillin-susceptible Staphylococcus aureus NRS52 infected in human THP-1 cells assessed as bacterial count per mg of cell protein at high extracellular compound concentration after 24 hrs. Type of experiment: functional. A digest of the protocol:
as §4

Experiment [19] deals with Staphylococcus aureus. The experiment can be described thus: Antimicrobial activity against hospital-acquired vancomycin-intermediate Staphylococcus aureus NRS126 infected in human THP-1 cells assessed as bacterial count per mg of cell protein at low extracellular compound concentration after 24 hrs. In kind it is functional. A digest of the protocol: as §3
The subject of experiment [20] is Staphylococcus aureus. In words: Antimicrobial activity against Panton-valentine leucocidin-positive community-acquired methicillin-resistant Staphylococcus aureus N4090440 infected in human THP-1 cells assessed as change in bacterial count after 24 hrs. To be noted: N4090440, THP-1, 24 h. Type of experiment: functional, organism-based. A digest of the protocol: as §1

The test system of experiment [21] is Staphylococcus aureus. The experiment can be described thus: Bacteriostatic activity against Panton-valentine leucocidin-positive community-acquired methicillin-resistant Staphylococcus aureus N4042228 infected in human THP-1 cells assessed as change in bacterial count after 24 hrs at pH 5.5. Type of experiment: functional. Summed up: as §4
The subject of experiment [22] is Staphylococcus aureus. The experiment can be described thus: Bacteriostatic activity against Panton-valentine leucocidin-positive community-acquired methicillin-resistant Staphylococcus aureus STA 44 infected in human THP-1 cells assessed as change in bacterial count after 24 hrs at pH 5.5. In kind it is functional. Summed up: as §4

Turning to `Nc1nc(/C(=N/O)C(=O)N[C@@H]2C(=O)N3C(C(=O)O)=C(/C=C4\CCN([C@@H]5CCNC5)C4=O)CS[C@H]23)ns1` [CEFTOBIPROLE], the EC50 in the experiment with Staphylococcus aureus [1] came out at 0.88 µg/mL (≈ 1.65 µM); with Staphylococcus aureus [2] it was 1.08 µg/mL (≈ 2.02 µM); in the experiment on Staphylococcus aureus [6], 0.19 µg/mL (≈ 0.355 µM); in the experiment with Staphylococcus aureus [8], 0.54 × MIC; in the experiment on Staphylococcus aureus [14], 0.77 ×MIC; in the experiment on Staphylococcus aureus [20] it was 0.08 µg/mL (≈ 0.15 µM). The log10cfu in the experiment on Staphylococcus aureus [3] is 2.83; in the experiment with Staphylococcus aureus [4], 2.04; in the experiment with Staphylococcus aureus [7], 2.63; in the experiment with Staphylococcus aureus [9], 2.58; in the experiment on Staphylococcus aureus [10], -0.9; in the experiment on Staphylococcus aureus [11], -0.94. Also, the log10cfu with Staphylococcus aureus [13] was -0.78; with Staphylococcus aureus [15], -1.02; in the experiment with Staphylococcus aureus [16], 2.6; in the experiment with Staphylococcus aureus [17] it was 2.48; in the experiment on Staphylococcus aureus [18], -1.01; with Staphylococcus aureus [19] it was 3.02. Also, the Activity with Staphylococcus aureus [5] is 0.74 mg/L; in the experiment on Staphylococcus aureus [12], 1.19 × MIC; in the experiment on Staphylococcus aureus [21] it was 1.45 × MIC; in the experiment on Staphylococcus aureus [22], 1.45 × MIC.
